This note sets out measurements from ChEMBL document CHEMBL2040715, “Discovery of a Potent HIV Integrase Inhibitor that Leads to a Prodrug with Significant anti-HIV Activity” (ACS Med Chem Lett, 2011).

Series [1] deals with Human immunodeficiency virus 1. Nature of the series: Antiviral activity against HIV1 infected in MAGI cells by beta-galactosidase reporter gene assay. Type of series: functional, organism-based. As to conditions: Human immunodeficiency virus 1, MAGI. In a few lines:
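HIV-1 infection of MAGI cells, with raltegravir as the MOI-sensitive positive control validating each run. EC50 and EC90 were determined.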
Background: In a reporter assay the amount or activity of a reporter protein is the signal.

Series [2] addresses Human immunodeficiency virus type 1 integrase (Human immunodeficiency virus 1, UniProt Q7ZJM1). Nature of the series: Inhibition of HIV1 integrase-mediated strand transfer.
The subject of series [3] is Human immunodeficiency virus 1. Briefly: Antiviral activity against HIV1 infected in human MT4 cells. As to conditions: Human immunodeficiency virus 1, MT4.
Series [4] can be described thus: Cytotoxicity against PBMC. Type of series: cell-based. Particulars: human.
Series [5] in a line: Cytotoxicity against human MAGI cells by MTS assay. Type of series: cell-based. Background: Tetrazolium dyes change colour on reduction, which living cells bring about.
Series [6] can be described thus: Therapeutic index, ratio of CC50 for human MAGI cells to EC50 for HIV1. Type of series: cell-based.

Chain of Human immunodeficiency virus type 1 integrase (Q7ZJM1 whole entry): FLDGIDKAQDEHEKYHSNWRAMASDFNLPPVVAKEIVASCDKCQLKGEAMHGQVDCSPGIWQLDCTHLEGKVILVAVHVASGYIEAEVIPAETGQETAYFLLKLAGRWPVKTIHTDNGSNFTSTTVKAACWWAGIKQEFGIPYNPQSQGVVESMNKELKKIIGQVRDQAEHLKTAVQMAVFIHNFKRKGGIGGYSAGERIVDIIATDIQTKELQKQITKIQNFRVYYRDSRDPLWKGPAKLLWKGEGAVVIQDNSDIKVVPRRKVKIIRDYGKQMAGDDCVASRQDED

For orientation: EC50 means the concentration at which the effect is half-maximal. Regarding `O=C(O)/C(O)=C/C(=O)c1cc(Cc2ccccc2)cn(Cc2cccc(F)c2F)c1=O`, the response in series [1] was half-maximal at 900 nM (EC50).
As for `COc1ccc(Cn2cc(Cc3ccccc3)cc(C(=O)/C=C(\O)C(=O)O)c2=O)cc1`, a half-maximal effect in series [1] (EC50) was put at 1800 nM.
`O=C(O)/C(O)=C/C(=O)c1cc(Cc2ccccc2Cl)cn(Cc2ccc(F)cc2F)c1=O` had a 50% effective concentration (EC50) in series [1] of 800 nM.
For `Cc1cccc(Cn2cc(Cc3ccccc3F)cc(C(=O)/C=C(\O)C(=O)O)c2=O)c1`, in series [1], the EC50 stood at 900 nM.
`O=C(O)/C(O)=C/C(=O)c1cc(Cc2ccccc2)cn(Cc2ccc(F)c(Cl)c2F)c1=O` yielded a half-maximal effective concentration (EC50) in series [1] of 600 nM.
On to `N#Cc1ccc(Cn2cc(Cc3ccccc3F)cc(C(=O)/C=C(\O)C(=O)O)c2=O)cc1`, for which it took 1100 nM to reach a half-maximal effect in series [1] (EC50).
In turn, `O=C(O)/C(O)=C/C(=O)c1cc(Cc2ccccc2)cn(Cc2ccc(F)c(Cl)c2)c1=O` had an EC50 in series [1] of 800 nM.
For the molecule `Cc1cc(F)ccc1Cc1cc(C(=O)/C=C(\O)C(=O)O)c(=O)n(Cc2ccc(F)cc2)c1`, it took 1000 nM to reach a half-maximal effect in series [1] (EC50).
The same measure, in the same setting: the value for `O=C(O)/C(O)=C/C(=O)c1cc(Cc2ccc(F)c(Cl)c2)cn(Cc2c(F)cccc2F)c1=O` was 5100 nM.
For the molecule `Cc1cccc(Cc2cc(C(=O)/C=C(\O)C(=O)O)c(=O)n(Cc3cccc(Cl)c3F)c2)c1`, the midpoint of the response in series [1], the EC50, lay at 1400 nM.
Same read-out and setting: the value for `O=C(O)/C(O)=C/C(=O)c1cc(Cc2ccccc2F)cn(Cc2ccc(F)cc2)c1=O` was 800 nM.
Turning to `O=C(O)/C(O)=C/C(=O)c1cc(Cc2ccc(F)c(Cl)c2)cn(Cc2ccc(F)cc2)c1=O`, the EC50 in series [1] is above 5000 nM.
On to `O=C(O)/C(O)=C/C(=O)c1cc(Cc2ccc(F)c(Cl)c2)cn(Cc2ccccc2F)c1=O`, for which the EC50 in series [1] worked out at 2200 nM.
On the same count and under the same terms, in the case of `O=C(O)/C(O)=C/C(=O)c1cc(Cc2ccc(F)cc2)cn(Cc2cccc(F)c2)c1=O` it was 1000 nM; in that of `O=C(O)/C(O)=C/C(=O)c1cc(Cc2ccccc2F)cn(Cc2cccc(F)c2)c1=O`, 1900 nM.
`Cc1cc(F)ccc1Cc1cc(C(=O)/C=C(\O)C(=O)O)c(=O)n(Cc2ccccc2F)c1` showed an EC50 in series [1] of 1300 nM.
The same measure, in the same setting: the value for `O=C(O)/C(O)=C/C(=O)c1cc(Cc2ccc(F)cc2F)cn(Cc2ccc(F)cc2F)c1=O` was 300 nM; that for `O=C(O)/C(O)=C/C(=O)c1cc(Cc2cccc(Cl)c2F)cn(Cc2cccc(Cl)c2)c1=O` was 1500 nM.
Take `O=C(O)/C(O)=C/C(=O)c1cc(Cc2ccccc2)cn(Cc2ccccc2F)c1=O`: the EC50 in series [1] was 900 nM.
In general, IC50 refers to the concentration that gives 50% inhibition. `O=C(O)/C(O)=C/C(=O)c1cc(Cc2ccccc2)cn(Cc2ccccc2)c1=O`: the midpoint of inhibition in series [2], the IC50, lay at 70 nM. Besides, it took 2100 nM to reach a half-maximal effect in series [1] (EC50).
As for `O=C(O)/C(O)=C/C(=O)c1cc(Cc2cccc(Cl)c2)cn(Cc2cccc(Cl)c2F)c1=O`, the concentration giving a half-maximal response (EC50) in series [1] worked out at 1400 nM.
The molecule `O=C(O)/C(O)=C/C(=O)c1cc(Cc2ccc(F)cc2)cn(Cc2ccc(F)cc2)c1=O` showed an EC50 in series [1] of 800 nM.
In series [1], `Cc1ccc(Cn2cc(Cc3ccc(F)cc3)cc(C(=O)/C=C(\O)C(=O)O)c2=O)cc1` displayed an EC50 of 1600 nM.
In series [1], `COc1ccc(Cc2cc(C(=O)/C=C(\O)C(=O)O)c(=O)n(Cc3ccc(OC)cc3)c2)cc1` came in with a concentration for a half-maximal effect (EC50) above 5000 nM.
In series [1], `O=C(O)/C(O)=C/C(=O)c1cc(Cc2ccc(F)cc2F)cn(Cc2ccccc2)c1=O` registered an EC50 of 800 nM.
In series [1], `O=C(O)/C(O)=C/C(=O)c1cc(Cc2ccccc2)cn(Cc2cccc(F)c2)c1=O` displayed an EC50 of 2000 nM.
As for `O=C(O)/C(O)=C/C(=O)c1cc(Cc2ccc(F)cc2)cn(Cc2c(F)cccc2F)c1=O`, in series [1], it took 1400 nM to reach a half-maximal effect (EC50).
For `O=C(O)/C(O)=C/C(=O)c1cc(Cc2ccccc2)cn(Cc2cc(Cl)ccc2F)c1=O`, the EC50 in series [1] came to 900 nM.
Take `O=C(O)/C(O)=C/C(=O)c1cc(Cc2ccccc2)cn(Cc2cccc(Cl)c2F)c1=O`: in series [1], a half-maximal effect (EC50) was put at 700 nM.
In series [3], `O=C(O)C(=O)CC(=O)c1cccn1Cc1ccc(F)cc1` showed a concentration for a half-maximal effect (EC50) of 1000 nM.
`O=C(O)/C(O)=C/C(=O)c1cc(Cc2cccc(Cl)c2)cn(Cc2ccc(F)c(Cl)c2)c1=O` had an EC50 in series [1] of 1200 nM.
Usually CC50 stands for the concentration at which the toxic effect on the cells reaches its halfway point. In series [4], `O=C(/C=C(\O)c1nc[nH]n1)c1ccc(Cc2ccc(F)cc2)o1` [S-1360] displayed a CC50 of 110000 nM.
In series [1], `O=C(O)/C(O)=C/C(=O)c1cc(Cc2ccccc2)cn(Cc2c(F)cccc2F)c1=O` had an EC50 of 1500 nM.
In turn, `O=C(O)/C(O)=C/C(=O)c1cc(Cc2ccc(F)c(Cl)c2)cn(Cc2ccc(F)cc2F)c1=O` returned an EC50 in series [1] of 1400 nM.
Still for that read-out and setting: in the case of `O=C(O)/C(O)=C/C(=O)c1cc(Cc2ccc(F)cc2)cn(Cc2cccc(Cl)c2)c1=O` it was 1200 nM.
`Cc1cccc(Cn2cc(Cc3ccc(F)cc3F)cc(C(=O)/C=C(\O)C(=O)O)c2=O)c1` displayed a concentration for a half-maximal effect (EC50) in series [1] of 700 nM.
On to `O=C(O)/C(O)=C/C(=O)c1cc(Cc2ccc(F)c(Cl)c2)cn(Cc2ccc(F)c(Cl)c2)c1=O`, for which the EC50 in series [1] was found to be 2400 nM.
`O=C(O)/C(O)=C/C(=O)c1cc(Cc2ccccc2)cn(Cc2ccc(F)cc2)c1=O` gave an EC50 in series [1] of 1000 nM.
In turn, `Cc1cc(F)ccc1Cc1cc(C(=O)/C=C(\O)C(=O)O)c(=O)n(Cc2ccccc2)c1` had a half-maximal effective concentration (EC50) in series [1] of 1300 nM.
Regarding `Cc1ccc(Cn2cc(Cc3ccccc3F)cc(C(=O)/C=C(\O)C(=O)O)c2=O)cc1`, the EC50 in series [1] was 700 nM.
Molecule `O=C(O)/C(O)=C/C(=O)c1cc(Cc2ccccc2F)cn(Cc2cccc(Cl)c2)c1=O` had an EC50 in series [1] of 700 nM.
In series [1], `O=C(O)/C(O)=C/C(=O)c1cc(Cc2ccccc2F)cn(Cc2ccc(F)cc2F)c1=O` came in with an EC50 of 600 nM.
With `O=C(O)/C(O)=C/C(=O)c1cc(Cc2cccc(Cl)c2)cn(Cc2cccc(Cl)c2)c1=O`, the midpoint of the response in series [1], the EC50, lay at 1100 nM.
In series [1], `Cc1ccc(Cn2cc(Cc3cccc(Cl)c3)cc(C(=O)/C=C(\O)C(=O)O)c2=O)cc1` displayed an EC50 of 2500 nM.
For the molecule `O=C(O)/C(O)=C/C(=O)c1cc(Cc2ccc(F)cc2F)cn(Cc2ccc(F)cc2)c1=O`, it took 600 nM to reach a half-maximal effect in series [1] (EC50).
In turn, `O=C(O)/C(O)=C/C(=O)c1cc(Cc2ccc(F)cc2)cn(Cc2cccc(F)c2F)c1=O` had an EC50 in series [1] of 700 nM.
Molecule `CC(C)OC(=O)/C(O)=C/C(=O)c1cc(Cc2ccc(F)cc2F)cn(Cc2ccc(F)cc2F)c1=O` came in with an EC50 in series [1] of 46 nM.
`O=C(O)/C(O)=C/C(=O)c1cc(Cc2ccccc2F)cn(Cc2ccccc2F)c1=O`: in series [1], the EC50 worked out at 700 nM.
The molecule `O=C(O)/C(O)=C/C(=O)c1cc(Cc2ccccc2)cn(Cc2ccc(F)cc2F)c1=O` displayed an EC50 in series [1] of 600 nM.
`O=C(O)/C(O)=C/C(=O)c1cc(Cc2cccc(Cl)c2F)cn(Cc2cccc(Cl)c2F)c1=O` yielded an EC50 in series [1] of 2400 nM.
`O=C(O)/C(O)=C/C(=O)c1cc(Cc2cccc(Cl)c2)cn(Cc2ccccc2F)c1=O` registered an EC50 in series [1] of 1900 nM.
Consider `Cc1cccc(Cn2cc(Cc3ccc(F)c(Cl)c3)cc(C(=O)/C=C(\O)C(=O)O)c2=O)c1`, for which, in series [1], the response was half-maximal at 2200 nM (EC50).
Still for that read-out and setting: in the case of `O=C(O)/C(O)=C/C(=O)c1cc(Cc2ccc(F)cc2)cn(Cc2ccccc2F)c1=O` it was 700 nM.
As to `CC(C)OC(=O)/C(O)=C/C(=O)c1cc(Cc2ccc(F)cc2F)cn(Cc2ccccc2F)c1=O`, the half-maximal inhibitory concentration (IC50) in series [2] is above 475 nM. In series [1], this molecule displayed a 50% effective concentration (EC50) of 9 nM. In series [5], this molecule gave a CC50 of 135000 nM and a CC90 above 200000 nM. In addition, in series [6], the “Ratio CC50/EC50” value is reported as 15000.
Molecule `O=C(O)/C(O)=C/C(=O)c1cc(Cc2cccc(Cl)c2)cn(Cc2ccc(Cl)cc2)c1=O` showed an EC50 in series [1] of 2500 nM.
For `O=C(O)/C(O)=C/C(=O)c1cc(Cc2cccc(Cl)c2)cn(Cc2ccc(F)cc2)c1=O`, a half-maximal response in series [1] (EC50) required 1400 nM.
For `Cc1ccc(Cn2cc(Cc3ccc(F)c(Cl)c3)cc(C(=O)/C=C(\O)C(=O)O)c2=O)cc1`, the EC50 in series [1] was above 5000 nM.
Still for that read-out and setting: the value for `O=C(O)/C(O)=C/C(=O)c1cc(Cc2cccc(C(=O)O)c2)cn(Cc2ccccc2)c1=O` was above 5000 nM; that for `O=C(O)/C(O)=C/C(=O)c1cc(Cc2ccccc2F)cn(Cc2cccc(F)c2F)c1=O` was 800 nM.
